Results from ChEMBL document CHEMBL1828503, “Design, synthesis and docking studies of quinoline-oxazolidinone hybrid molecules and their antitubercular properties” (2011).
In brackets after ≈: the same amount, converted by molar mass.

How the values were obtained:
Type in all cases: functional
[1] = tested on: Mycobacterium tuberculosis; experiment: Antimicrobial activity against Mycobacterium tuberculosis H37Rv ATCC 27294 assessed as growth inhibition after 7 days by resazurin assay
[2] = tested on: Mycolicibacterium fortuitum; experiment: Antimicrobial activity against Mycobacterium fortuitum ATCC 19542 after 7 days by resazurin assay; settings: ATCC 19542, 168 h
Outline: (§1)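 Resazurin microplate assay. Culture added to fresh medium in 96-well plates. Compound stocks 2 mg/mL in DMF. DMF-only controls, with rifampicin and isoniazid as references. Incubated 7 days at 37 °C, then 0.01% resazurin in water added. Blue-to-pink change read after 1 h at 37 °C. MIC taken as the lowest concentration preventing the colour change.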

[3] = tested on: Pseudomonas aeruginosa; experiment: Antimicrobial activity against Pseudomonas aeruginosa ATCC 27853 after 18 to 48 hrs by serial dilution method
[4] = tested on: Mycobacterium tuberculosis; experiment: Antimicrobial activity against Mycobacterium tuberculosis H37Rv ATCC 27294 after 7 days by resazurin assay; settings: H37Rv ATCC 27294, 168 h
Outline: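 M. tuberculosis H37Rv ATCC 27294 culture diluted into fresh medium in 96-well microtitre plates. Compounds were taken from 2 mg/mL stocks in DMF, with DMF-only control tubes and rifampicin and isoniazid as references. Plates were incubated 37 °C for 7 days, then 0.01% aqueous resazurin was added and read after 1 h at 37 °C. MIC is the lowest concentration preventing the blue-to-pink change.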

[5] = tested on: Escherichia coli; experiment: Antimicrobial activity against Escherichia coli ATCC 25922 after 18 to 48 hrs by serial dilution method
[6] = tested on: Mycolicibacterium smegmatis; experiment: Antimicrobial activity against Mycobacterium smegmatis ATCC 19420 after 7 days by resazurin assay; settings: ATCC 19420, 168 h; outline: as §1
[7] = tested on: Streptococcus pyogenes; experiment: Antimicrobial activity against Streptococcus pyogenes clinical isolate after 18 to 48 hrs by serial dilution method
[8] = tested on: Staphylococcus aureus; experiment: Antimicrobial activity against Staphylococcus aureus ATCC 25923 after 18 to 48 hrs by serial dilution method
[9] = tested on: Klebsiella pneumoniae; experiment: Antimicrobial activity against Klebsiella pneumoniae clinical isolate after 18 to 48 hrs by serial dilution method

| Structure (SMILES) | growth inhibition (GI) [1] [%] | MIC [2] [µg/mL] | MIC [3] [µg/mL] | MIC [4] [µg/mL] | MIC [5] [µg/mL] | MIC [6] [µg/mL] | MIC [7] [µg/mL] | MIC [8] [µg/mL] | MIC [9] [µg/mL] |
| --- | --- | --- | --- | --- | --- | --- | --- | --- | --- |
| COc1ccc2nc(C)cc(N3CC(CNC(=O)c4ccc(F)cc4)OC3=O)c2c1 (stereo not given) | 90 | 10 (≈ 24.4 µM) | 0.4 (≈ 0.977 µM) | 1 (≈ 2.44 µM) | 0.2 (≈ 0.488 µM) | 10 (≈ 24.4 µM) | 0.4 (≈ 0.977 µM) | 0.8 (≈ 1.95 µM) | 0.1 (≈ 0.244 µM) |
| COc1ccc2nc(C)cc(NC(=O)CN3CC(CN4CCOCC4)OC3=O)c2c1 (stereo not given) | 95 | 10 (≈ 24.1 µM) | 0.4 (≈ 0.965 µM) | 1 (≈ 2.41 µM) | 0.1 (≈ 0.241 µM) | 10 (≈ 24.1 µM) | 0.2 (≈ 0.483 µM) | 0.8 (≈ 1.93 µM) | 0.1 (≈ 0.241 µM) |
| COc1ccc2nc(C)cc(N3CC(CNC(=O)c4ccc(C(F)(F)F)cc4)OC3=O)c2c1 (stereo not given) | 90 | 2.5 (≈ 5.44 µM) | 0.4 (≈ 0.871 µM) | 0.625 (≈ 1.36 µM) | 0.4 (≈ 0.871 µM) | 10 (≈ 21.8 µM) | 0.4 (≈ 0.871 µM) | 0.8 (≈ 1.74 µM) | 0.8 (≈ 1.74 µM) |
| COc1ccc(C(=O)NCC2CN(c3cc(C)nc4ccc(OC)cc34)C(=O)O2)cc1 (stereo not given) | 85 | 10 (≈ 23.7 µM) | 0.2 (≈ 0.475 µM) | 5 (≈ 11.9 µM) | 0.2 (≈ 0.475 µM) | 5 (≈ 11.9 µM) | 0.4 (≈ 0.949 µM) | 0.8 (≈ 1.9 µM) | 0.1 (≈ 0.237 µM) |
| COc1ccc2nc(C)cc(NC(=O)CN3CC(CN4CCN(C(C)=O)CC4)OC3=O)c2c1 (stereo not given) | 80 | 100 (≈ 220 µM) | 1.6 (≈ 3.51 µM) | 5 (≈ 11 µM) | 1.6 (≈ 3.51 µM) | 100 (≈ 220 µM) | 0.8 (≈ 1.76 µM) | 0.8 (≈ 1.76 µM) | 1.6 (≈ 3.51 µM) |
| COc1ccc2nc(C)cc(NC(=O)CN3CC(CNCC4CCCCC4)OC3=O)c2c1 (stereo not given) | 0 | 100 (≈ 227 µM) | > 12.5 | 100 (≈ 227 µM) | 6.25 (≈ 14.2 µM) | 100 (≈ 227 µM) | 1.6 (≈ 3.63 µM) | 6.25 (≈ 14.2 µM) | 6.25 (≈ 14.2 µM) |
| O=C(O)c1cn(C2CC2)c2cc(N3CCNCC3)c(F)cc2c1=O [CIPROFLOXACIN] | – | – | 0.4 (≈ 1.21 µM) | – | 0.025 (≈ 0.0754 µM) | – | – | 1 (≈ 3.02 µM) | – |
| COc1ccc2nc(C)cc(N3CC(CNC(=O)c4ccc(Cl)cc4)OC3=O)c2c1 (stereo not given) | 85 | 100 (≈ 235 µM) | 6.25 (≈ 14.7 µM) | 100 (≈ 235 µM) | 3.12 (≈ 7.34 µM) | 100 (≈ 235 µM) | 3.12 (≈ 7.34 µM) | 1.6 (≈ 3.76 µM) | 6.25 (≈ 14.7 µM) |
| COc1ccc2nc(C)cc(NC(=O)CN3CC(CN4CCCCC4)OC3=O)c2c1 (stereo not given) | 0 | 100 (≈ 242 µM) | 3.12 (≈ 7.58 µM) | 100 (≈ 242 µM) | > 12.5 | 100 (≈ 242 µM) | 6.25 (≈ 15.2 µM) | 3.12 (≈ 7.58 µM) | > 12.5 |
| COc1ccc2nc(C)cc(NC(=O)CN3CC(CNC4CCCC4)OC3=O)c2c1 (stereo not given) | 0 | 100 (≈ 242 µM) | > 12.5 | 100 (≈ 242 µM) | > 12.5 | 100 (≈ 242 µM) | 6.25 (≈ 15.2 µM) | > 12.5 | 6.25 (≈ 15.2 µM) |
| CCc1ccc(C(=O)NCC2CN(c3cc(C)nc4ccc(OC)cc34)C(=O)O2)cc1 (stereo not given) | 0 | 100 (≈ 238 µM) | > 12.5 | 100 (≈ 238 µM) | 3.12 (≈ 7.45 µM) | 100 (≈ 238 µM) | 6.25 (≈ 14.9 µM) | 1.6 (≈ 3.81 µM) | 1.6 (≈ 3.81 µM) |
| COc1ccc2nc(C)cc(N3CC(CNC(C)=O)OC3=O)c2c1 (stereo not given) | 95 | 10 (≈ 30.4 µM) | 0.4 (≈ 1.21 µM) | 0.625 (≈ 1.9 µM) | 0.2 (≈ 0.607 µM) | 2.5 (≈ 7.59 µM) | 0.2 (≈ 0.607 µM) | 0.8 (≈ 2.43 µM) | 0.1 (≈ 0.304 µM) |
| COc1ccc2nc(C)cc(NC(=O)CN3CC(CN4CCN(C(C)C)CC4)OC3=O)c2c1 (stereo not given) | 85 | 100 (≈ 220 µM) | 0.8 (≈ 1.76 µM) | 5 (≈ 11 µM) | 0.8 (≈ 1.76 µM) | 100 (≈ 220 µM) | 1.6 (≈ 3.51 µM) | 1.6 (≈ 3.51 µM) | 3.12 (≈ 6.86 µM) |
| COc1ccc2nc(C)cc(N3CC(CNC(=O)C4CC4)OC3=O)c2c1 (stereo not given) | 90 | 10 (≈ 28.1 µM) | 0.4 (≈ 1.13 µM) | 1 (≈ 2.81 µM) | 0.8 (≈ 2.25 µM) | 10 (≈ 28.1 µM) | 0.4 (≈ 1.13 µM) | 0.8 (≈ 2.25 µM) | 1.6 (≈ 4.5 µM) |
